Assay results from ChEMBL document CHEMBL1142068, “Reduced susceptibility to polyenes associated with a missense mutation in the ERG6 gene in a clinical isolate of Candida glabrata with pseudohyphal growth” (2007).
In brackets after ≈: the same amount, converted by molar mass. Activity calls are given as the source filed them. The calls are words filed in the database; no cut-off is given here.

Legend:
Nakaseomyces glabratus [1] = test: Antimicrobial activity against Candida glabrata 21231 isolate by E-test; type: functional
Nakaseomyces glabratus [2] = test: Antimicrobial activity against polyene-resistant Candida glabrata 21229 isolate by E-test; type: functional
Nakaseomyces glabratus [3] = test: Susceptibility of polyene-resistant Candida glabrata 21229 isolate at 1 ug by disk diffusion method; type: functional
How it was run: (§1)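 Disk diffusion on Casitone agar (pH 7.2, chloramphenicol 0.5 g/liter) with drug tablets. Tablet drug contents: voriconazole 1 μg, itraconazole 8 μg, amphotericin B/miconazole/clotrimazole 10 μg, fluconazole/ketoconazole 15 μg, nystatin 50 μg. Read-out is growth inhibition zone diameter (mm), mean of triplicates. Isolates were compared by Wilcoxon-Mann-Whitney test, unilateral α = 0.05.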

Nakaseomyces glabratus [4] = test: Susceptibility of Candida glabrata 21231 isolate at 15 ug by disk diffusion method; type: functional; details: read-out: IZ; how it was run: as §1
Nakaseomyces glabratus [5] = test: Susceptibility of polyene-resistant Candida glabrata 21229 isolate at 15 ug by disk diffusion method; type: functional; details: read-out: IZ; how it was run: as §1
Nakaseomyces glabratus [6] = test: Susceptibility of Candida glabrata 21231 isolate at 50 ug by disk diffusion method; type: functional, organism-based; how it was run: as §1
Nakaseomyces glabratus [7] = test: Susceptibility of polyene-resistant Candida glabrata 21229 isolate at 50 ug by disk diffusion method; type: functional, organism-based; how it was run: as §1
Nakaseomyces glabratus [8] = test: Susceptibility of polyene-resistant Candida glabrata 21229 isolate at 10 ug by disk diffusion method; type: functional; details: read-out: IZ; how it was run: as §1
Nakaseomyces glabratus [9] = test: Susceptibility of Candida glabrata 21231 isolate at 10 ug by disk diffusion method; type: functional; details: read-out: IZ
How it was run: (§2)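 Disk diffusion was run on Casitone agar (pH 7.2) with Neosensitab tablets. Tablets held 10 μg for amphotericin B, econazole, miconazole and clotrimazole, and 8 μg for itraconazole. Read-out is the inhibition-zone diameter in mm, as the mean of triplicates. Isolates were compared by Wilcoxon-Mann-Whitney test, unilateral α = 0.05.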

Nakaseomyces glabratus [10] = test: Susceptibility of Candida glabrata 21231 isolate at 8 ug by disk diffusion method; type: functional; details: read-out: IZ; how it was run: as §2
Nakaseomyces glabratus [11] = test: Susceptibility of polyene-resistant Candida glabrata 21229 isolate at 8 ug by disk diffusion method; type: functional; details: read-out: IZ; how it was run: as §1
Nakaseomyces glabratus [12] = test: Growth inhibition of polyene-resistant Candida glabrata 21229 isolate in YEPD agar plates at 4 mg/ml; type: functional, organism-based
Nakaseomyces glabratus [13] = test: Growth inhibition of Candida glabrata 21231 isolate in YEPD agar plates at 4 mg/ml; type: functional, organism-based
How it was run: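 Dye susceptibility on YEPD agar plates with dye at increasing levels from 0.1 to 4 mg/ml. Inocula ranged from 2 × 10^6 to 2 × 10^2 cells. The read-out is the minimum dye concentration that inhibited growth of the same quantity of cells.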

Nakaseomyces glabratus [14] = test: Susceptibility of polyene-resistant Candida glabrata 21229 isolate by disk diffusion method; type: functional; how it was run: as §1
Nakaseomyces glabratus [15] = test: Susceptibility of Candida glabrata 21229F34 isolate with URA3 by disk diffusion method; type: functional
Nakaseomyces glabratus [16] = test: Susceptibility of Candida glabrata 21229C218 isolate expressing ERG6 gene by disk diffusion method; type: functional
How it was run: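 Complemented ura3 derivative carrying a plasmid-borne ERG6 copy was selected on selective medium. Amphotericin B susceptibility was tested by disk diffusion on Casitone agar (pH 7.2) with Neosensitab tablets. Read-out is the growth-inhibition zone diameter in mm.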

Compound	MIC (Nakaseomyces glabratus [1]) [µg/mL]	MIC (Nakaseomyces glabratus [2]) [µg/mL]	zone of inhibition at 10 µg/disc (Nakaseomyces glabratus [8]) [mm]	zone of inhibition at 10 µg/disc (Nakaseomyces glabratus [9]) [mm]	further results
CC[C@H](C)C[C@H](C)CCCCCCCCC(=O)N[C@H]1C[C@@H](O)[C@@H](NCCN)NC(=O)[C@@H]2[C@@H](O)CCN2C(=O)[C@H]([C@H](O)CCN)NC(=O)[C@H]([C@H](O)[C@@H](O)c2ccc(O)cc2)NC(=O)[C@@H]2C[C@@H](O)CN2C(=O)[C@H]([C@@H](C)O)NC1=O [CASPOFUNGIN]	0.023 (≈ 0.021 µM)	0.024 (≈ 0.022 µM)	–	–	–
C[C@@H](c1ncncc1F)[C@](O)(Cn1cncn1)c1ccc(F)cc1F [VORICONAZOLE]	0.125 (≈ 0.358 µM)	0.047 (≈ 0.135 µM)	–	–	zone of inhibition at 1 µg/disc (Nakaseomyces glabratus [3]; Nakaseomyces glabratus, 21229, read-out: IZ): 43 mm; zone of inhibition at 1 µg/disc (Nakaseomyces glabratus [3]; read-out: IZ): 43 mm
CC(=O)N1CCN(c2ccc(OCC3COC(Cn4ccnc4)(c4ccc(Cl)cc4Cl)O3)cc2)CC1 (stereo not drawn) [KETOCONAZOLE]	0.136 (≈ 0.256 µM)	0.034 (≈ 0.064 µM)	–	–	zone of inhibition at 15 µg/disc (Nakaseomyces glabratus [4]): 24 mm; zone of inhibition at 15 µg/disc (Nakaseomyces glabratus [5]): 50 mm
NYSTATIN	–	–	–	–	inhibition zone (IZ) (Nakaseomyces glabratus [6]): 34 mm; inhibition zone (IZ) (Nakaseomyces glabratus [7]): 16 mm
Clc1ccccc1C(c1ccccc1)(c1ccccc1)n1ccnc1 [CLOTRIMAZOLE]	–	–	40	26	–
CCC(C)n1ncn(-c2ccc(N3CCN(c4ccc(OCC5COC(Cn6cncn6)(c6ccc(Cl)cc6Cl)O5)cc4)CC3)cc2)c1=O (stereo not drawn) [ITRACONAZOLE]	18.7 (≈ 26.5 µM)	1.8 (≈ 2.55 µM)	–	–	zone of inhibition at 8 µg/disc (Nakaseomyces glabratus [10]): 16 mm; zone of inhibition at 8 µg/disc (Nakaseomyces glabratus [11]): 30 mm
Nc1c(/N=N/c2ccc(-c3ccc(/N=N/c4cc(S(=O)(=O)O)c5ccccc5c4N)cc3)cc2)cc(S(=O)(=O)O)c2ccccc12	–	–	–	–	Activity (Nakaseomyces glabratus [12]): inactive; Activity (Nakaseomyces glabratus [13]): inactive
OC(Cn1cncn1)(Cn1cncn1)c1ccc(F)cc1F [FLUCONAZOLE]	3.7 (≈ 12.1 µM)	1 (≈ 3.27 µM)	–	–	zone of inhibition at 15 µg/disc (Nakaseomyces glabratus [4]): 20 mm; zone of inhibition at 15 µg/disc (Nakaseomyces glabratus [5]): 50 mm
Clc1ccc(COC(Cn2ccnc2)c2ccc(Cl)cc2Cl)c(Cl)c1 (stereo not drawn) [MICONAZOLE]	–	–	30	18	–
C[C@@H]1[C@H](O)[C@@H](C)/C=C/C=C/C=C/C=C/C=C/C=C/C=C/[C@H](O[C@@H]2O[C@H](C)[C@@H](O)[C@H](N)[C@@H]2O)C[C@@H]2O[C@](O)(C[C@@H](O)C[C@@H](O)[C@H](O)CC[C@@H](O)C[C@@H](O)CC(=O)O[C@H]1C)C[C@H](O)[C@H]2C(=O)O [AMPHOTERICIN B]	0.029 (≈ 0.0314 µM)	1.3 (≈ 1.41 µM)	13	34	inhibition zone (IZ) (Nakaseomyces glabratus [14]): 16 mm; inhibition zone (IZ) (Nakaseomyces glabratus [15]): 16 mm; inhibition zone (IZ) (Nakaseomyces glabratus [16]): 30 mm
